Experiments:
GCPII = conditions: read-out: IC50 (GCPII); cited from earlier work
[1] = system: rat chronic constriction injury model of neuropathic pain; conditions: cited from earlier work
[2] = healthy subjects; cited from earlier work
[3] = Preliminary in vivo pharmacokinetics in rats; conditions: rat, oral 10 mg/kg, time points 0.25, 0.5, 1, 3 h
[4] = Chemical stability in simulated gastric fluid; type: physicochemical; conditions: simulated gastric fluid pH 1.2, 37 °C, up to 48 h
In short: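 Test compound added to simulated gastric fluid (pH 1.2) and incubated at 37 °C. Samples taken at 30 min, 1, 4 and 48 h. Remaining thiolactone and hydrolysed parent quantified by HPLC: C18 column, water/acetonitrile gradient with 0.1% formic acid, UV detection at 220 nm.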

[5] = Metabolic stability in rat liver microsomes; type: in vitro ADME; conditions: over 1.5 h (data not shown)
In short: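 Test compound at 10 μM incubated with rat liver microsomes (0.5 mg/mL) in 100 mM potassium phosphate, pH 7.4, in triplicate. Aliquots at 0, 30, 60 and 90 min were quenched with 2 volumes of ice-cold acetonitrile containing losartan as internal standard. Appearance of the parent thiol and loss of compound were followed by LC/MS/MS (C18, negative-ion ESI, MRM of [M − H]−).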

For `O=C(O)CCC(CCCS)C(=O)O` (stereo not drawn) [Compound 1, 2-(3-mercaptopropyl)pentanedioic acid], the IC50 (GCPII) is listed as 90 nM and the “Efficacy in preclinical animal models by oral administration” value ([1]; variety of preclinical animal models, oral) is listed as “showed efficacy”.

In the case of `O=C(O)c1cccc(-c2cccc(CCS)c2C(=O)O)c1` [Compound 2, 3-(2-mercaptoethyl)-biphenyl-2,3’-dicarboxylic acid], the IC50 (GCPII) is given as 2 nM and the “Potency in a preclinical model of neuropathic pain following oral administration” value ([1]; oral administration) is given as “significantly improved potency over 1”.

In the case of `CC(=O)S[C@@H](Cc1ccccc1)C(=O)N[C@H]1Cc2ccccc2[C@H]2CCC[C@@H](C(=O)O)N2C1=O` [Compound 3], the “Plasma exposure to parent 4 after oral administration of prodrug” value [2] is given as “substantial plasma exposure to 4”.

For `O=C(O)CCC1CCCSC1=O` (stereo not drawn) [Compound 5, 3-(2-Oxotetrahydro-2H-thiopyran-3-yl)propanoic acid], the “Time of highest plasma level of compound 1” value [3] was “highest at the earliest time point” and the “Release of parent compound / stability in simulated gastric fluid” value [4] was “completely stable”.

For `O=C(O)c1cccc(-c2cccc3c2C(=O)SCC3)c1` [Compound 6, 3-(1-Oxoisothiochroman-8-yl)benzoic acid], the “Release of parent compound / stability in simulated gastric fluid” value [4] was “completely stable” and the “Stability in rat liver microsomes” value [5] was “completely stable”.

Reference: article PMC3932958 (Journal of medicinal chemistry, 2013)
